Test results: ChEMBL document CHEMBL1143929, “Synthesis and antiprotozoal activity of novel bis-benzamidino imidazo[1,2-a]pyridines and 5,6,7,8-tetrahydro-imidazo[1,2-a]pyridines” (Bioorg Med Chem, 2008)
pIC50, pKd: −log10 of the molar value.

Legend:
[1] = system: Trypanosoma brucei rhodesiense; assay: Antiprotozoan activity against Trypanosoma brucei rhodesiense STIB900; assay type: functional, organism-based
Plasmodium falciparum = assay: Antiprotozoal activity against Plasmodium falciparum K1; assay type: functional, organism-based
[2] = system: Trypanosoma brucei rhodesiense; assay: Antitrypanosomal activity against Trypanosoma brucei rhodesiense STIB900 infected mouse model assessed as survival at 5 mg/kg, ip after 4 days; assay type: functional; conditions: route intraperitoneal
Procedure, shortened: (§1)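 Acute African trypanosomiasis model in mice infected with T. b. rhodesiense STIB900. Diamidines were given intraperitoneally and prodrugs orally, dosed over 4 days. Read-outs were cures (mice surviving parasite-free for 60 days, out of 4) and average days of survival, compared against untreated infected controls.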

[3] = system: Trypanosoma brucei rhodesiense; assay: Antitrypanosomal activity against Trypanosoma brucei rhodesiense STIB900 infected mouse model assessed as survival at 25 mg/kg, po after 4 days; assay type: functional; procedure, shortened: as §1
L6 = assay: Cytotoxicity against rat L6 cells; assay type: cell-based
[4] = Binding affinity to DNA
[5] = system: Trypanosoma brucei rhodesiense; assay: Antitrypanosomal activity against Trypanosoma brucei rhodesiense STIB900 infected mouse model assessed as survival at 20 mg/kg, ip after 4 days; assay type: functional; conditions: route intraperitoneal; procedure, shortened: as §1
[6] = system: Trypanosoma brucei rhodesiense; assay: Antitrypanosomal activity against Trypanosoma brucei rhodesiense STIB900 infected mouse model assessed as survival at 5 mg/kg, po after 4 days; assay type: functional; procedure, shortened: as §1

Compound	pIC50 [1]	pIC50 (Plasmodium falciparum)	Survival [2] [days]	Survival [3] [days]	pIC50 (L6)	pKd [4]	Survival [5] [days]	Survival [6] [days]
N=C(N)c1ccc(-c2ccc(-c3ccc(C(=N)N)cn3)o2)cc1	8.19	8.19	>54.5	–	–	–	–	–
CO/N=C(\N)c1ccc(-c2cn3cc(-c4ccc(/C(N)=N\OC)cc4)nc3c(C)c2C)cc1	5.14	5.49	–	15.5	–	–	–	–
CO/N=C(\N)c1ccc(-c2ccc3nc(-c4ccc(/C(N)=N\OC)cc4)cn3c2)cc1	6.08	6.74	–	10.75	5.16	–	–	–
Cc1c(-c2ccc(C(=N)N)cc2)cn2cc(-c3ccc(C(=N)N)cc3)nc2c1C	7.82	7.20	>39.5	–	5.33	–	–	–
N=C(N)c1ccc(-c2cn3c(n2)CCC(c2ccc(C(=N)N)cc2)C3)cc1 (stereo not given)	7.85	7.07	31.25	–	5.05	6.60	>60	–
CO/N=C(\N)c1ccc(-c2cn3cc(-c4ccc(/C(N)=N\OC)cc4)nc3cc2C)cc1	5.76	6.06	–	14.5	4.77	–	–	–
CO/N=C(\N)c1ccc(-c2cc(C)c3nc(-c4ccc(/C(N)=N\OC)cc4)cn3c2)cc1	5.63	6.21	–	>20.25	5.02	–	–	–
Cc1cc(-c2ccc(C(=N)N)cc2)cn2cc(-c3ccc(C(=N)N)cc3)nc12	7.42	7.64	14.75	–	5.13	–	–	–
CO/N=C(\N)c1ccc(-c2ccc(-c3ccc(/C(N)=N/OC)cn3)o2)cc1	–	–	–	>60	–	–	–	>60
N=C(N)c1ccc(-c2ccc3nc(-c4ccc(C(=N)N)cc4)cn3c2)cc1	8.12	7.04	–	–	5.60	7.70	22	–
Cc1cc2nc(-c3ccc(C(=N)N)cc3)cn2cc1-c1ccc(C(=N)N)cc1	7.89	7.57	>37.25	–	5.17	–	–	–
N=C(N)c1ccc(-c2ccc(-c3ccc(C(=N)N)cc3)o2)cc1 [FURAMIDINE]	–	–	35.5	–	–	–	–	–
CONC(=N)c1ccc(-c2ccc(-c3ccc(C(=N)NOC)cc3)o2)cc1 [PAFURAMIDINE]	–	–	–	>60	–	–	–	–
